# According to ChEMBL document CHEMBL5108076, “Target-Focused Library Design by Pocket-Applied Computer Vision and Fragment Deep Generative Linking” (J Med Chem, 2022):
# Biological target: CDK8/Cyclin C (Homo sapiens, UniProt P49336)
# Assay: Inhibition of Alexa fluor 647 labeled kinase tracer binding to human CDK8/cyclin C incubated for 1 hr by FRET based LanthaScreen Eu-Kinase binding assay
# Assay type: protein-complex assay
# CDK8/Cyclin C, sequence (P49336 whole entry): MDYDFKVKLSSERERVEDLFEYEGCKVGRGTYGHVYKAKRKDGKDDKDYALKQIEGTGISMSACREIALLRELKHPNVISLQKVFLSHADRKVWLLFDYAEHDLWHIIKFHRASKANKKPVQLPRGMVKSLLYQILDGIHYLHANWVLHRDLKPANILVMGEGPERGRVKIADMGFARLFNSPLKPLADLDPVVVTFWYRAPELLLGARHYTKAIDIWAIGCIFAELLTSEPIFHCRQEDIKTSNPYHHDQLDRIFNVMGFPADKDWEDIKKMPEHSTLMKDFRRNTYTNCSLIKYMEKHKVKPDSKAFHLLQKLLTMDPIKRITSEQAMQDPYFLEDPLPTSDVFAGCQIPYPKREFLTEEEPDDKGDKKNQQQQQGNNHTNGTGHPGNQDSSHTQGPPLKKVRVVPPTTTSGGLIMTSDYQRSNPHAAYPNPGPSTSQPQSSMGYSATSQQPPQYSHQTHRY
# CDK8/Cyclin C, sequence (P24863 whole entry, further chain): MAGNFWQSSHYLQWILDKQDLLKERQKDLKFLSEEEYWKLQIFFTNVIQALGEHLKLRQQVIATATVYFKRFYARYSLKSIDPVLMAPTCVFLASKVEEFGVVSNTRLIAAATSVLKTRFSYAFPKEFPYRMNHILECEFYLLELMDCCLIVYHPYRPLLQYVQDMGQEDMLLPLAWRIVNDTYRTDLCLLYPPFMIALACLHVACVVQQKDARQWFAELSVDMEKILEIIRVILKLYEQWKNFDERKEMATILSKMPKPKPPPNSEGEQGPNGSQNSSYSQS
row,SMILES,IC50 [µM]
1,CCOc1ccc(C(=O)Oc2cccnc2)cc1,0.377
2,CCOc1ccc(C(=O)Oc2cncc(NC(=O)Nc3ccccc3)c2)cc1,> 25

# Results, then the compound that gave them:
row,IC50 [µM],SMILES
1,> 25,CCOc1ccc(C(=O)Oc2cncc(C3CCN(c4ccccc4)CC3)c2)cc1
2,0.0064,CCOc1ccc(C(=O)Oc2cnccc2-c2cnn(-c3ccccc3)c2)cc1
3,> 25,CCOc1ccc(C(=O)Oc2cncc(-c3cnn(-c4ccccc4)c3)c2)cc1
4,0.144,CCOc1ccc(C(=O)Oc2cnccc2C2CCN(c3ccccc3)CC2)cc1
5,0.355,CCOc1ccc(C(=O)Oc2cnccc2NC(=O)Nc2ccccc2)cc1

# Biological target: CDK8/Cyclin C (Homo sapiens) (UniProt P49336+P24863)
# Assay: Inhibition of Alexa fluor 647 labeled kinase tracer binding to human CDK8/cyclin C at 10 uM incubated for 1 hr by FRET based LanthaScreen Eu-Kinase binding assay relative to control
# Assay type: protein-complex assay
# Summary of the method: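 Tagged CDK8/CyclinC (5 nM final) with biotin anti-His antibody and Eu-streptavidin; competitor at 10 μM; Alexa Fluor 647 tracer 236 (Kd 8 nM) at 10 nM final. Buffer: HEPES 50 mM pH 7.5, MgCl2 10 mM, EGTA 1 mM, Brij-35 0.01%. Incubated 1 h at room temperature. TR-FRET read with excitation at 337 nm and emission at 665/620 nm. Mean ± SEM of two independent experiments.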
row,inhibition [%],SMILES
1,> 50,COc1ccc(OC(=O)c2cccnc2)cc1
2,> 50,CCOc1ccc(C(=O)Oc2cccnc2)cc1
3,> 50,COc1ccc(C(O)Cc2cccnc2)cc1 (stereo not drawn)
4,> 50,Cc1ccc(SC(C)C(=O)NCc2cccnc2)cc1 (stereo not drawn)
5,> 50,c1ccc(COc2ccc(OCc3ccccn3)cc2)nc1
6,> 50,O=C(Nc1ccncc1)c1ccncc1
